# Test results reported in ChEMBL document CHEMBL1145384, “Novel C-6 fluorinated acyclic side chain pyrimidine derivatives: synthesis, (1)H and (13)C NMR conformational studies, and antiviral and cytostatic evaluations” (J Med Chem, 2007).
# Experiments:
# L1210 = assay: Growth inhibition of mouse L1210 cells after 72 hrs by MTT assay; format: functional, cell-based; conditions: L1210, 72 h
# Human respirovirus 3 = assay: Antiviral activity against parainfluenza 3 virus in Vero cells assessed as reduction of virus plaque formation after 7 days; format: functional, organism-based; conditions: Human respirovirus 3, Vero, 168 h
# Human alphaherpesvirus 3 [1] = assay: Antiviral activity against thymidine kinase expressing Varicella-Zoster virus OKA assessed as reduction of plaque formation; format: functional, organism-based; conditions: Human alphaherpesvirus 3, OKA
# Coxsackievirus B4 = assay: Antiviral activity against coxsackie B4 virus in HeLa cells assessed as reduction of virus plaque formation after 7 days; format: functional, organism-based; conditions: Enterovirus B, 168 h
# HeLa = assay: Growth inhibition of HeLa cells after 72 hrs by MTT assay; format: functional, cell-based; conditions: Homo sapiens
# Summary of the method: (§1)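 Tumor lines grown as monolayers in DMEM with 10% FBS, 2 mM L-glutamine and penicillin. Freshly diluted compounds added, solvent tested at matching concentrations; after 72 h growth measured by MTT. IC50 obtained by linear regression of concentrations bracketing 50% growth; mean of three separate experiments.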
# HEp-2 = assay: Growth inhibition of Hep2 cells after 72 hrs by MTT assay; format: functional, cell-based; conditions: Homo sapiens, HEp-2, 72 h; summary of the method: as §1
# MCF7 = assay: Growth inhibition of MCF7 cells after 72 hrs by MTT assay; format: functional, cell-based; conditions: Homo sapiens, MCF7, 72 h; summary of the method: as §1
# Punta Toro virus = assay: Antiviral activity against Punta Toro virus in Vero cells assessed as reduction of virus plaque formation after 7 days; format: functional, organism-based; conditions: 168 h
# Human betaherpesvirus 5 [2] = assay: Antiviral activity against human cytomegalovirus Davis in HEL cells assessed as reduction of plaque formation after 7days; format: functional, organism-based; conditions: Human betaherpesvirus 5, Davis, 168 h
# Summary of the method: (§2)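 Confluent HEL fibroblasts infected with HCMV (Davis or AD-169) at 100 PFU per well; after 2 h adsorption, residual virus removed and medium with serial compound concentrations added (duplicate wells). Incubated 7 days; EC50 taken as concentration reducing plaque formation by 50%.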
# [3] = Cytotoxicity against HEL cells assessed as cell morphology after 7 days; format: cell-based; conditions: human
# Summary of the method: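 Uninfected confluent HEL cultures exposed to compounds; MCC recorded as lowest concentration producing a microscopically detectable alteration of normal cell morphology at day 7.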
# Human alphaherpesvirus 3 [4] = assay: Antiviral activity against thymidine kinase deficient Varicella-Zoster virus 07/1 assessed as reduction of plaque formation; format: functional, organism-based; conditions: Human alphaherpesvirus 3, 07/1
# Summary of the method: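 Plaque reduction assay in HEL cells against TK+ (OKA) and TK- (07/1) VZV strains; virus input 100 PFU; EC50 as concentration giving 50% plaque reduction.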
# Sindbis virus = assay: Antiviral activity against sindbis virus in Vero cells assessed as reduction of virus plaque formation after 7 days; format: functional, organism-based; conditions: 168 h
# MIA PaCa-2 = assay: Growth inhibition of MiaPaCa2 cells after 72 hrs by MTT assay; format: functional, cell-based; conditions: Homo sapiens, MIA PaCa-2, 72 h; summary of the method: as §1
# [5] = test system: Mammalian orthoreovirus 1; assay: Antiviral activity against reovirus1 virus in Vero cells assessed as reduction of virus plaque formation after 7 days; format: functional, organism-based; conditions: Mammalian orthoreovirus 1, Vero, 168 h
# [6] = Growth inhibition of human Molt4/C8 cells after 72 hrs by MTT assay; format: functional, cell-based; conditions: MOLT-4, 72 h
# SW-620 = assay: Growth inhibition of SW620 cells after 72 hrs by MTT assay; format: functional, cell-based; conditions: Homo sapiens, SW-620, 72 h; summary of the method: as §1
# [7] = Cytotoxicity against HEL cells assessed as cell growth after 7 days; format: cell-based; conditions: human
# CCRF-CEM = assay: Growth inhibition of human CEM cells after 72 hrs by MTT assay; format: functional, cell-based
# Human betaherpesvirus 5 [8] = assay: Antiviral activity against human cytomegalovirus AD169 in HEL cells assessed as reduction of plaque formation after 7 days; format: functional, organism-based; conditions: Human betaherpesvirus 5, AD169, HEL, 168 h; summary of the method: as §2
SMILES,IC50 (L1210) [µM],EC50 (Human respirovirus 3) [µM],EC50 (Human alphaherpesvirus 3 [1]) [µM],EC50 (Coxsackievirus B4) [µM],IC50 (HeLa) [µM],IC50 (HEp-2) [µM],IC50 (MCF7) [µM],EC50 (Punta Toro virus) [µM],EC50 (Human betaherpesvirus 5 [2]) [µM],MCC at 168 h [3] [µM],EC50 (Human alphaherpesvirus 3 [4]) [µM],EC50 (Sindbis virus) [µM],IC50 (MIA PaCa-2) [µM],EC50 [5] [µM],IC50 [6] [µM],IC50 (SW-620) [µM],CC50 at 168 h [7] [µM],IC50 (CCRF-CEM) [µM],EC50 (Human betaherpesvirus 5 [8]) [µM]
COc1cc(/C=C(\O)C(F)(F)C(F)(F)F)nc(OC)n1,80,> 100,> 100,> 100,26.3,55.4,76,> 100,> 100,> 100,> 100,> 100,≥ 100,> 100,43,45,≥ 60,9.7,> 100
Nc1ncnc2c1ncn2C[C@H](O)CO [(S)-DHPA],,> 250,,> 250,,,,> 250,,,,> 250,,> 250,,,,,
CC(O)(CF)Cc1cc(O)nc(O)n1 (stereo unspecified),> 200,> 196,> 100,> 200,> 200,> 200,> 200,> 196,> 100,> 100,> 100,> 196,> 200,> 196,> 200,> 200,> 100,> 200,> 100
COc1nc(OC)c(Br)c(C(Br)Br)n1,8.8,40,8.8,> 40,1,2,6,> 40,> 20,100,10.5,40,2,> 40,8.5,0.4,1.7,7.1,> 20
O=c1[nH]c(=O)n([C@H]2C[C@H](O)[C@@H](CO)O2)cc1/C=C/Br [BRIVUDINE],,> 250,0.014,> 250,,,,> 250,,≥ 1200,168,> 250,,> 250,,,408,,
CC(O)(Cc1cc(O)nc(O)n1)C(F)(F)F (stereo unspecified),> 500,> 200,> 100,> 200,> 100,> 100,> 100,> 200,> 100,> 100,> 100,> 200,> 100,> 200,> 500,> 100,> 100,> 500,> 100
CC(=O)OC(C)(CF)Cc1cc(O)nc(O)n1 (stereo unspecified),> 200,> 200,> 100,> 200,> 200,> 200,> 200,> 200,> 100,> 100,> 100,> 200,> 200,> 200,> 200,> 200,> 100,> 200,> 100
COc1cc(/C=C(/O)C(F)(F)F)nc(OC)n1,> 200,> 100,> 100,> 200,> 200,> 200,> 200,> 100,> 100,> 100,> 100,> 100,> 200,> 100,80,> 200,> 100,> 200,> 80
COc1cc(CC(C)(CF)OC(C)=O)nc(OC)n1 (stereo unspecified),21.7,> 29,8.1,> 147,11.7,17.7,18,> 29,> 14.7,73.5,7.4,> 29,39,> 29,47.8,30,50,20.6,> 14.7
COc1nc(CC(C)(O)c2ccc(F)cc2)c(C)c(OC)n1 (stereo unspecified),195,> 200,80,> 40,35,43,38,> 200,20,> 100,45,> 200,65,> 200,144,≥ 100,> 100,136,45
COc1cc(/C=C(\C)c2ccc(F)cc2)nc(OC)n1,> 200,> 40,> 20,> 40,17,20,16,40,> 20,100,> 20,> 40,> 100,> 40,> 200,56,88,74,> 20
COc1cc(CC(C)(O)C(F)(F)F)nc(OC)n1 (stereo unspecified),> 200,> 200,> 100,> 200,> 200,> 200,> 200,> 200,> 100,> 100,> 100,> 200,> 200,> 200,> 200,> 200,> 100,> 200,> 100
CC(=O)OC(C)(Cc1cc(O)nc(O)n1)Cc1ccccc1F (stereo unspecified),> 200,> 124,> 100,> 200,> 200,> 200,> 200,> 124,> 100,> 100,> 100,> 124,> 200,> 124,> 200,> 200,> 100,> 200,> 100
COc1nc(C)c(Br)c(OC)n1,> 200,> 200,> 100,> 200,> 100,> 100,> 100,> 200,> 100,≥ 100,88,> 200,> 100,> 200,> 200,> 100,18,> 200,> 100
Nc1nc2c(ncn2COC(CO)CO)c(=O)[nH]1 [GANCICLOVIR],,,,,,,,,1.3,> 1580,,,,,,,172,,4.8
COc1cc(CC(C)(O)CF)nc(OC)n1 (stereo unspecified),> 200,> 200,> 100,> 200,> 200,> 200,> 200,> 200,> 100,> 100,> 100,> 200,> 200,> 200,> 200,> 200,> 100,> 200,> 100
Nc1nc2c(ncn2COCCO)c(=O)[nH]1 [ACYCLOVIR],,,,,,,,,,> 1780,,,,,,,649,,
Nc1ccn(C[C@@H](CO)OCP(=O)(O)O)c(=O)n1 [CIDOFOVIR],,,,,,,,,0.41,≥ 1270,,,,,,,51,,0.41
NC(=O)c1ncn([C@@H]2O[C@H](CO)[C@@H](O)[C@H]2O)n1 [RIBAVIRIN],,150,,150,,,,150,,,,50,,250,,,,,
